Laboratory results as given in PMC10556424 (RSC Advances, 2023).
Read-outs that look alike come from different tables or passages of the source.

How the values were obtained:
CYP2C9 = CYP2C9 (Homo sapiens, UniProt P11712); assay: CYP450 inhibition in human liver microsomes; format: in vitro ADME; settings: pooled human liver microsomes, pH 7.4, probe tolbutamide (100 μM)
In short: (§1)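 Test compound at 10 μM with pooled human liver microsomes (0.2 mg mL−1) and a cocktail of 10 CYP probe substrates. Buffer was 100 mM potassium phosphate, pH 7.4, with 3.3 mM MgCl2, at 37 °C. β-NADPH (1.3 mM) started the reaction. After 10 min, ice-cold 3% formic acid in 5% acetonitrile stopped it. Centrifuged samples went to LC-MS/MS; each metabolite's formation is given as % inhibition versus control.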

CYP2D6 = CYP2D6 (Homo sapiens, UniProt P10635); assay: CYP450 inhibition in human liver microsomes; format: in vitro ADME; settings: pooled human liver microsomes, pH 7.4, probe dextromethorphan (2.5 μM)
In short: as §1

[1] = tested on: HBV DNA in HBV-expressed HepG2.2.15 cells; assay: In vitro anti-HBV activity in HepG2.2.15 cell line; format: cell-based; settings: Hepatitis B virus; for activity at 1 µM: HepG2.2.15, 144 h, read-out: % HBV DNA remaining
In short: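 HepG2.2.15 cells were seeded at 5 × 10^5 per well in high-glucose DMEM with 10% heat-inactivated FBS, 300 mg L−1 G418, 1% non-essential amino acids and antibiotic–antimycotic, then held overnight at 37 °C, 5% CO2. Compound or 0.5% DMSO was given for 3 days, then renewed for 3 more days. Intracellular HBV DNA was measured by qPCR as % remaining versus vehicle; EC50 came from a 4-parameter nonlinear fit.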

[2] = Site of oxidative metabolism; format: in vitro ADME; settings: ESI file S2
[3] = In vitro microsomal stability; format: in vitro ADME; settings: human liver microsomes, 1 μM
In short: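 Compound (1 μM) with pooled human liver microsomes (0.4 mg mL−1) in 100 mM potassium phosphate, pH 7.4, with 3.3 mM MgCl2 and 1.3 mM β-NADPH. Organic solvent was ≤1%, at 37 °C. Time-point samples were quenched with ice-cold acetonitrile containing internal standard, centrifuged, and the supernatants analysed by LC-MS/MS. Results are intrinsic clearance.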

CYP2C19 = CYP2C19 (Homo sapiens, UniProt P33261); assay: CYP450 inhibition in human liver microsomes; format: in vitro ADME; settings: pooled human liver microsomes, pH 7.4, probe (S)-mephenytoin (50 μM)
In short: as §1

[4] = Pharmacokinetic studies in rats; format: in vivo; settings: male, Sprague-Dawley, rat, plasma; for clearance: iv, 0.5 mg/kg; for bioavailability: po, 2 mg/kg
In short: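 Male Sprague-Dawley rats got a single IV bolus (0.5 mg kg−1, in 10% DMSO in 20% hydroxypropyl methyl β-cyclodextrin) or oral gavage (2 mg kg−1, in 40% polyethylene glycol in water). Plasma was taken pre-dose and up to 24 h and assayed by LC-MS/MS. CL and F came from non-compartmental analysis.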

CYP2B6 = target: T1, CYP2B6 (Homo sapiens, UniProt P20813); assay: CYP450 inhibition in human liver microsomes; format: in vitro ADME; settings: pooled human liver microsomes, pH 7.4, probe bupropion (12 μM)
T1 sequence (P20813 1-491): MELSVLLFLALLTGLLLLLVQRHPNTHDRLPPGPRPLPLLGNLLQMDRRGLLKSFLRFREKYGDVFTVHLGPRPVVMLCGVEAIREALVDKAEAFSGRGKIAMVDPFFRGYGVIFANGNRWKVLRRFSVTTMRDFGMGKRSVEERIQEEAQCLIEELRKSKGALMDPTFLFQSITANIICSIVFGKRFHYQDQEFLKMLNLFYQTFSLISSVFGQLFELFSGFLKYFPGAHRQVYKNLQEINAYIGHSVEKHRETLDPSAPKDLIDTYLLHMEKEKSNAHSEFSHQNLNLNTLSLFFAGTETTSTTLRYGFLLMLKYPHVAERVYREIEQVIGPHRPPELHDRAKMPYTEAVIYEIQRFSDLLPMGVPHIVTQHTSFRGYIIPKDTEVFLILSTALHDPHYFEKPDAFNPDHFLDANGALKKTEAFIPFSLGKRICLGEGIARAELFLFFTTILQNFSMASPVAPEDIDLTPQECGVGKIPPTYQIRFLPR
In short: as §1

HBV = settings: cited from earlier work
[5] = tested on: all tested CYPs: CYP1A2, CYP2A6, CYP2B6, CYP2C8, CYP2C9, CYP2C19, CYP2D6, CYP2E1, CYP3A4/5; assay: CYP450 inhibition in human liver microsomes, all tested CYPs; format: in vitro ADME; settings: pooled human liver microsomes, pH 7.4
In short: as §1

[6] = HepG2.2.15, read-out: HBV DNA inhibition EC50

Sequence of CYP2C9 (P11712 whole entry): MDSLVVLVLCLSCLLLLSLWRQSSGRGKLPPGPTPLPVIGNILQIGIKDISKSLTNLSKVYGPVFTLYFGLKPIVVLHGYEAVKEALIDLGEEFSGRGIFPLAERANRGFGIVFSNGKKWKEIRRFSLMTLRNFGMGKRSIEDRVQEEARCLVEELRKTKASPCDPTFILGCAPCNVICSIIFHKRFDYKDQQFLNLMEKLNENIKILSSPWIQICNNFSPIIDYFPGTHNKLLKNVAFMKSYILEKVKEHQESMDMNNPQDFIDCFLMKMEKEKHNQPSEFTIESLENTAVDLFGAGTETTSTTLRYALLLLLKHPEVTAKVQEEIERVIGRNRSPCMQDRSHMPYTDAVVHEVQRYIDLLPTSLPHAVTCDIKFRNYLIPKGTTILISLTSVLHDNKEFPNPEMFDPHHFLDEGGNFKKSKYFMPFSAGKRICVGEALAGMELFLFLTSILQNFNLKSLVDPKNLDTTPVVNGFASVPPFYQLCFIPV
Sequence of CYP2D6 (P10635 whole entry): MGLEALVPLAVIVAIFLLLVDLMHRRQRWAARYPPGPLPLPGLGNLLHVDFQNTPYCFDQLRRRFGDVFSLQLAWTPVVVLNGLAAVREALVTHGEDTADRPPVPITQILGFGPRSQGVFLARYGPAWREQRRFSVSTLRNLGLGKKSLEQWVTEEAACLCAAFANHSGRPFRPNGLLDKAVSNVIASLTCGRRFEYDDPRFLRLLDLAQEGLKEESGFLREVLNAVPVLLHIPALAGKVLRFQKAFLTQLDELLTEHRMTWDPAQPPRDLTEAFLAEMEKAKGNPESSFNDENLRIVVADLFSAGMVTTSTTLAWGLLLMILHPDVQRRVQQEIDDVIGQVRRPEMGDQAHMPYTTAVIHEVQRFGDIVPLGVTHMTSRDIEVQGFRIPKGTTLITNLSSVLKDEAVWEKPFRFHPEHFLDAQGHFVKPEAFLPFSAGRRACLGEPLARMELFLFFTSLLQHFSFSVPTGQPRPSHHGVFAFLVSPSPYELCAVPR
Sequence of CYP2C19 (P33261 whole entry): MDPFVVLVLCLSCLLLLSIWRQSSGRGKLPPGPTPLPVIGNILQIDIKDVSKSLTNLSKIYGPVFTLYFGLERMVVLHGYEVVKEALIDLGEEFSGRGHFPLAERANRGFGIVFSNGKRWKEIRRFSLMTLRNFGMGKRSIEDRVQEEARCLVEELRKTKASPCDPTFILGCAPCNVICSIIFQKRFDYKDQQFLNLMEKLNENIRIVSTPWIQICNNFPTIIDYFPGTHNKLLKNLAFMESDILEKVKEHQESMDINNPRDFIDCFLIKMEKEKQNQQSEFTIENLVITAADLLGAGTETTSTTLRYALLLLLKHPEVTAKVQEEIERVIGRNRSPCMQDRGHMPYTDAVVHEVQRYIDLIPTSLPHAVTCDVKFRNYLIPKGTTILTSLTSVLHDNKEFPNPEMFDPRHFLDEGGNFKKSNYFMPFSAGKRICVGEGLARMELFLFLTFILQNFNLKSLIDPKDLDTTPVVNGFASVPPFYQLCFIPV

Row | SMILES | inhibition at 10 min, 10 µM (CYP2C9) [%] | activity at 1 µM [1] [%] | CLint ([3]; Table 3) [μL per min per mg protein] | EC50 [1, 6] [nM] | CLint ([3]; Table 4) [μL per min per mg protein] | inhibition at 10 min, 10 µM (CYP2B6) [%] | also measured
1 | O=C(Nc1cc(F)c(F)c(F)c1)[C@H]1CCN(C(=O)c2cc3ccccc3[nH]2)C1 [CU03, (S)-1-(1H-Indole-2-carbonyl)-N-(3,4,5-trifluorophenyl)pyrrolidine-3-carboxamide] | 62 | 44 | 9.2 |  |  |  | inhibition at 10 min, 10 µM (CYP2D6): 51%; EC50 ([1]; HepG2.2.15): 447 nM; Site of oxidative metabolic reactions [2]: oxidative metabolic reactions primarily occurred on the R group; inhibition at 10 min, 10 µM (CYP2C19): 63%
2 | Cc1cc(NC(=O)[C@H]2CCN(C(=O)c3ccc(-c4c(C)ncnc4C)[nH]3)[C@H]2C)ccc1F [CU15, (2S,3S)-1-(5-(4,6-Dimethylpyrimidin-5-yl)-1H-pyrrole-2-carbonyl)-N-(4-fluoro-3-methylphenyl)-2-methylpyrrolidine-3-carboxamide] |  |  |  | 8.6 ± 2 | 4.9 |  | clearance [4]: 20 mL/min/kg; bioavailability [4]: 44%; EC50 ([1]; HepG2.2.15): < 10 nM
3 | O=C(Nc1cc(F)c(F)c(F)c1)[C@H]1CCN(C(=O)c2ccc(C3CC3)[nH]2)C1 [CU02, (S)-1-(5-cyclopropyl-1H-pyrrole-2-carbonyl)-N-(3,4,5-trifluorophenyl)pyrrolidine-3-carboxamide] |  | 48 | 14.5 |  |  | 50 | Site of oxidative metabolic reactions [2]: oxidative metabolic reactions primarily occurred on the R group; inhibition at 10 min, 10 µM (CYP2C19): 53%
4 | Cc1ncnc(C)c1-c1ccc(C(=O)N2CC[C@H](C(=O)Nc3cc(F)c(F)c(F)c3)[C@@H]2C)[nH]1 [CU13, (2S,3S)-1-(5-(4,6-Dimethylpyrimidin-5-yl)-1H-pyrrole-2-carbonyl)-2-methyl-N-(3,4,5-trifluorophenyl)pyrrolidine-3-carboxamide] |  |  |  | 17.8 ± 3 | 2.1 |  | 
5 | O=C(Nc1cc(F)c(F)c(F)c1)[C@H]1CCN(C(=O)c2ccc(-c3ccncc3)[nH]2)C1 [CU06, (S)-1-(5-(Pyridin-4-yl)-1H-pyrrole-2-carbonyl)-N-(3,4,5-trifluorophenyl)pyrrolidine-3-carboxamide] | 67 | 28 | 4.6 |  |  | 81 | inhibition at 10 min, 10 µM (CYP2D6): 89%
6 | Cc1ncnc(C)c1-c1ccc(C(=O)N2CC[C@H](C(=O)Nc3ccc(F)c(Cl)c3)C2)[nH]1 [CU12, (S)–N-(3-Chloro-4-fluorophenyl)-1-(5-(4,6-dimethylpyrimidin-5-yl)-1H-pyrrole-2-carbonyl)pyrrolidine-3-carboxamide] |  |  |  | 18.2 ± 2 | 3.6 |  | 
7 | O=C(Nc1cc(F)c(F)c(F)c1)[C@H]1CCN(C(=O)c2ccc(-c3cccnc3)[nH]2)C1 [CU05, (S)-1-(5-(Pyridin-3-yl)-1H-pyrrole-2-carbonyl)-N-(3,4,5-trifluorophenyl)pyrrolidine-3-carboxamide] | 87 | 47 | 2.9 |  |  | 65 | 
8 | C[C@H](NS(=O)(=O)c1cc(C(=O)Nc2ccc(F)c(C#N)c2)n(C)c1)C(F)(F)F [JNJ-6379] |  |  |  |  |  |  | pEC 50 (HBV): 7.22 (ref. [15])
9 | Cc1cc(NC(=O)[C@H]2CCN(C(=O)c3ccc(-c4c(C)n[nH]c4C)[nH]3)[C@H]2C)ccc1F [CU16, (2S,3S)-1-(5-(3,5-Dimethyl-1H-pyrazol-4-yl)-1H-pyrrole-2-carbonyl)-N-(4-fluoro-3-methylphenyl)-2-methylpyrrolidine-3-carboxamide] |  |  |  | 14.9 ± 3 | 11.7 |  | 
10 | Cc1ccc(C(=O)N2CC[C@H](C(=O)Nc3cc(F)c(F)c(F)c3)C2)[nH]1 [CU01, (S)-1-(5-Methyl-1H-pyrrole-2-carbonyl)-N-(3,4,5-trifluorophenyl)pyrrolidine-3-carboxamide] |  | 59 | 14.4 |  |  |  | inhibition at 10 min, 10 µM [5]: < 20%
11 | O=C(Nc1cc(F)c(F)c(F)c1)[C@H]1CCN(C(=O)c2ccc(-c3ccccn3)[nH]2)C1 [CU07, (S)-1-(5-(Pyridin-2-yl)-1H-pyrrole-2-carbonyl)-N-(3,4,5-trifluorophenyl)pyrrolidine-3-carboxamide] |  | 77 | 6.2 |  |  |  | inhibition at 10 min, 10 µM [5]: < 20%
12 | O=C(Nc1cc(F)c(F)c(F)c1)[C@H]1CCN(C(=O)c2ccc(-c3cncnc3)[nH]2)C1 [CU08, (S)-1-(5-(Pyrimidin-5-yl)-1H-pyrrole-2-carbonyl)-N-(3,4,5-trifluorophenyl)pyrrolidine-3-carboxamide] | 53 | 43 | 0.5 |  |  | 61 | 
13 | Cc1ncnc(C)c1-c1ccc(C(=O)N2CC[C@H](C(=O)Nc3ccc(F)c(Cl)c3)[C@@H]2C)[nH]1 [CU14, (2S,3S)–N-(3-Chloro-4-fluorophenyl)-1-(5-(4,6-dimethylpyrimidin-5-yl)-1H-pyrrole-2-carbonyl)-2-methylpyrrolidine-3-carboxamide] |  |  |  | 13.2 ± 2 | 2.9 |  | clearance [4]: 12.3 mL/min/kg; bioavailability [4]: 66%
